Bioassay records from PubChem.
Shown are actives, neighbours in structure and some others; about 5% of the full set was active somewhere.
UPR CHOP act: activators of apoptotic arm of unfolded protein response (CHOP). hit rate 0.34% among 330,000. activation, % at 10 µM. CHO-CHOP luciferase reporter, UPR activation, luminescence; percent of tunicamycin response over DMSO baseline;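 active means at 10 µM dose, activation of 40% or more, normalized to positive control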;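 further: 100% = tunicamycin at 10 µg/mL and 0% = DMSO alone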
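measured by = luciferase luminescence | assay system = CHO-CHOP cells, stable luciferase reporter of PERK-eIF2a-CHOP signalling | amount = 500 reporter cells seeded per well | timing = 6 h compound exposure at 37 °C after overnight seeding | controls = positive tunicamycin 10 µg/mL, negative DMSO alone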
CSC inhib: cancer stem cell inhibition | cancer stem cell-like cells viability, luminescence | inhibition, % at 7.5 µM | hit rate 1.1% among 300,000 | AID 2717; in the data active means inhibition above about 75%; inconclusive means no clear call, values can overlap the other calls; tested in HMLE shEcad cells
Mdm2-MdmX inh: inhibitors of human Mdm2/MdmX interaction; hit rate 3% among 330,000; inhibition, % at 8 µM; SaOS-2 split-luciferase Mdm2/MdmX complementation, luminescence;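 active means inhibition of at least 50% at 8 µM in the primary screen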
Target sequence (O15151 whole entry, looked up): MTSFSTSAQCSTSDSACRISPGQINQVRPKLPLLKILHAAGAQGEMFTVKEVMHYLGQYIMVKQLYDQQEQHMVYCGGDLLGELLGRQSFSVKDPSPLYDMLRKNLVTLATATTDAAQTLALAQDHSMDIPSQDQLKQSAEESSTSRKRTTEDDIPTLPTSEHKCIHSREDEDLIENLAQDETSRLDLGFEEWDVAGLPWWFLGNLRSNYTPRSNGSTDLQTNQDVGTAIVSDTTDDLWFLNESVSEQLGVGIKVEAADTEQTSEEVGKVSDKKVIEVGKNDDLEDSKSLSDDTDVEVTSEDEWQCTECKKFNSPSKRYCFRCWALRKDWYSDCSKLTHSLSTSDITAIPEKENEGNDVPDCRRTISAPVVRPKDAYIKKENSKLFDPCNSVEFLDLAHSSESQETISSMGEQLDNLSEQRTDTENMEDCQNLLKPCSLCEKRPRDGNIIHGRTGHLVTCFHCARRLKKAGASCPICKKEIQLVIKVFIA
Target sequence (Q00987 whole entry, looked up): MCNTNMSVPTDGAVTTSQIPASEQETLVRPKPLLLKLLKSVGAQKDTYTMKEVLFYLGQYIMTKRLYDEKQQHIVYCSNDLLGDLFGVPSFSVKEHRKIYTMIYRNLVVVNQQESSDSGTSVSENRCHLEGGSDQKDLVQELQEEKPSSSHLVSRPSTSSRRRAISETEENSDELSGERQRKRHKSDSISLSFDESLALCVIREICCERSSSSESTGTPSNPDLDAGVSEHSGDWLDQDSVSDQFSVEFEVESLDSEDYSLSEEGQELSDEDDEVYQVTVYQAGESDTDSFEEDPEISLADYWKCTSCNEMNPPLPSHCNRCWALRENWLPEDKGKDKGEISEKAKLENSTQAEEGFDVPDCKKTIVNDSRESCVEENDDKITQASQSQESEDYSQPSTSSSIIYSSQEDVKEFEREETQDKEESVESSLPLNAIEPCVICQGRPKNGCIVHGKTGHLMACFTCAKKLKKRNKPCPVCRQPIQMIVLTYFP
Beta cell apopt: blocks beta cell apoptosis. hit rate 0.8% among 300,000. AID 435005. protection from apoptosis, % (test concentration not listed). INS-1E cytokine-induced death, ATP luminescence, 48 h; percent of positive-control rescue, neutral wells zero;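 active means Every replicate reaches about 75%, or at least half do and their mean reaches it too, limit read from the data; inconclusive means At least half of replicates reach the limit but their mean does not; inactive means Under half of replicates reach the limit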;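 further: 0% = cytokine-treated negative control wells and 100% = positive control rescue; higher means more ATP so stronger rescue from cytokine killing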
UPR XBP1 act: adaptive UPR (XBP1) activation; CHO-XBP1 luciferase reporter, IRE1-XBP1 UPR activation, luminescence; percent of tunicamycin response, DMSO as zero; activation, % at 20 µM; hit rate 0.33% among 330,000;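 active means versus positive control, 20 µM dose yields 30% or more activation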;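 further: 100% = tunicamycin at 10 µg/mL and 0% = DMSO only wells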
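Material: CHO-XBP1 cells stably carrying IRE1-XBP1-driven luciferase reporter / Amount: 1000 cells per well / Compound: 20 µM, 1% DMSO / Times: 6 h treatment, 37 °C / Detection: luciferase luminescence / Measure: % activation of reporter signal versus tunicamycin and DMSO controls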
T cruzi inh: blocks replication of Trypanosoma cruzi | T. cruzi beta-gal in NIH3T3, luminescence, 90 h | inhibition, % (no concentration beside the values) | hit rate 1.4% among 300,000;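 active means mean inhibition across valid replicates above about 55%, limit read from the data; inconclusive means mean below that limit but half or more replicates reach it; inactive means mean below it, under half of replicates reach it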;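 further: signal also drops with host cell toxicity which is not excluded here; 0% = plate median of DMSO wells and 100% = zero luminescence signal; higher percent means less beta-gal luminescence so fewer parasites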
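Read-out: Parasite load inhibition, % | Test system: Mouse NIH/3T3 fibroblasts infected with β-gal-expressing T. cruzi Tulahuen C4 | Amount: 5,000 cells/well | Medium: DMEM, 2% fetal bovine serum | Signal: GalScreen β-gal luminescence, detergent lysis, 60 min | Timing: 3 h attach, ≥90 h co-culture | Also added: Tulahuen C4 trypomastigotes, 5000/well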
Active calls of the source: *; ? = inconclusive; . = not tested or not shown.

SMILES | UPR CHOP act | CSC inhib | Mdm2-MdmX inh | Beta cell apopt | UPR XBP1 act | T cruzi inh
CCCCNc1ncnc2c1cnn2-c1ccccc1 | 8 | -14 | -34 | 5 | 0 | 3
O=C1c2ccccc2C2=Nc3ccccc3SC(c3cccc(F)c3)C12 (centres undefined) | 2 | 6 | 42 | 12 | -1 | 56*
O=c1c2ccc([N+](=O)[O-])cc2ncn1CCOc1cccc(Br)c1 | -1 | -11 | 13 | 0 | -2 | 67*
Cc1c(C)n(CCCN(C)C)c2ncnc(NCc3ccccc3)c12 | 0 | -6 | 5 | -5 | -3 | 55*
CC(COc1ccccc1)N1CCC(CO)(Cc2ccccc2)CC1 (centres undefined) | 1 | 3 | 21 | 0 | 0 | 46
Cc1ccsc1C(=O)N1CCCC(N2CCN(c3cccc(Cl)c3)CC2)C1 (centres undefined) | 2 | -7 | 6 | -2 | -6 | 14
Cc1ccc2ccc(C(Nc3cccc(C(F)(F)F)c3)c3cccnc3)c(O)c2n1 (centres undefined) | 1 | 4 | 7 | 5 | -1 | 48
CCCCSc1nc2sc3c(c2c(=O)n1-c1ccc(C)cc1)CCN(C)C3 | 2 | -2 | 32 | 134* | 0 | ?
O=S(=O)(NCC(c1cccnc1)N1CCN(Cc2ccccc2)CC1)c1cc(F)ccc1F (centres undefined) | 1 | 0 | 25 | 6 | 0 | 59*
COc1ccc2c(c1)c(CC(=O)Nc1cc(C)ccc1C)c(C)n2C(=O)c1ccc(Cl)cc1 | 1 | 9 | 18 | 4 | -3 | 60*
CC(C)c1ccc(N(C(=O)c2snc(C(N)=O)c2N)C(C(=O)NC2CCCC2)c2ccncc2)cc1 (centres undefined) | -2 | . | 3 | 4 | 1 | 38
Cc1cccc2cc(CN(Cc3ccco3)C(=O)Nc3cccc(C#N)c3)c(Cl)nc12 | 1 | 26 | 38 | 11 | 0 | 60*
O=[N+]([O-])c1ccc(S(=O)(=O)NCC(c2cccnc2)N2CCc3ccccc32)cc1 (centres undefined) | 2 | 1 | 8 | . | -4 | 70*
COc1ccc(-c2ncncc2-c2ccc(Cl)cc2)c(O)c1 | -1 | -10 | -2 | -8 | -4 | 11
CCN(Cc1ccccc1)S(=O)(=O)c1ccc(C(=O)N(CCCN(C)C)c2nc3c(F)cccc3s2)cc1 | 2 | 2 | 17 | 0 | -3 | 31
NC(=S)n1[nH]c(-c2ccc([N+](=O)[O-])cc2)c(N=Nc2ccc(O)cc2)c1=O | 4 | 15 | 41 | . | 5 | 16
O=C(c1cc([N+](=O)[O-])cc([N+](=O)[O-])c1)N1CCN(Cc2ccc3c(c2)OCO3)CC1 | 0 | 1 | -17 | 3 | 3 | 66*
COC(=O)C1=C(O)/C(=C\c2ccc(OCC(=O)Nc3ccc(OC)cc3)cc2)N=C1C | 0 | -25 | -16 | -4 | 2 | -12
CCOC(=O)CN1C(=O)NC2(CCCc3ccccc32)C1=O (centres undefined) | 0 | . | 13 | -4 | 1 | -12
O=c1[nH]c(=O)n(-c2ccccc2)c2c1C(C(F)(F)F)(C(F)(F)F)N=C(CCC1CCCCC1)N2 | 3 | -30 | 50 | -6 | 9 | 23
O=[N+]([O-])c1ccc(P(=O)(Cc2ccccc2)c2ccccc2O)cc1 (centres undefined) | 1 | -12 | -5 | -4 | -3 | 1
CCOC(=O)C1=C(Cc2ccc(C)cc2)C(=O)c2ccccc2C1=O | 97* | 20 | 2 | 0 | 22 | -23
CCOc1ccccc1-c1nc(-c2ccc(NC(=O)Cc3ccccc3OC)cc2)no1 | 2 | . | 6 | 5 | 0 | 56*
CC(=O)Nc1nc(S(=O)(=O)c2ccc(C)cc2)c(Cl)s1 | -2 | . | 18 | -5 | 0 | -1
COc1ccc(Cl)cc1NC(=O)C(C)N(C)Cc1cccc(Cl)c1Cl (centres undefined) | -1 | -12 | 3 | 4 | -1 | 20
SMILES | UPR CHOP act | CSC inhib | Mdm2-MdmX inh | Beta cell apopt | UPR XBP1 act | T cruzi inh
CCCCN(CC)S(=O)(=O)c1ccc2c(c1)n(C)c(=O)c(=O)n2C | -1 | -6 | 23 | -6 | -1 | 1
CCCC(=O)Nc1ccc2c(c1)C(=O)NC2=O | 1 | 2 | -12 | -7 | 2 | 1
COc1cccc(NC(=O)c2ncc(Cl)c(Cl)c2Cl)c1 | 7 | -8 | -48 | 5 | 1 | -9
C(=N\Nc1nc2ccccc2[nH]1)/c1ccc2ncccc2c1 | 6 | 79* | -78 | . | 2 | 35
CC1=NN(C(N)=S)C(=O)C1N=Nc1c(Br)cc(Br)cc1Br (centres undefined) | 1 | 77* | -20 | 13 | 0 | 0
O=C(NCC1CCCO1)C(c1cccs1)N(Cc1ccccc1Cl)C(=O)c1ccc(-c2ccccc2)[nH]1 (centres undefined) | -3 | . | 41 | . | 1 | 74*
O=C(N/N=C/c1cccc([N+](=O)[O-])c1)c1cccs1 | 3 | -10 | -2 | 1 | 7 | 0
NC(=S)N/N=C/c1ccc(-c2ccccc2)o1 | 3 | -15 | 5 | 1 | 0 | 16
FC(F)(F)c1ccccc1NC(=S)N1CCN(Cc2ccc3c(c2)OCO3)CC1 | 1 | . | -3 | 82* | -3 | -1
O=C(CNCCc1ccc(Cl)cc1)Nc1ccc(C(=O)N2CCCCC2)cc1 | 2 | 14 | 24 | 0 | -3 | 62*
Cc1cnc(C(=O)OCC(=O)N2CCC(C)CC2)cn1 | -1 | 3 | 3 | -7 | 0 | .
CC(C)NC(=O)c1onc(CSc2nc3ccccc3[nH]2)c1C(=O)NC(C)C | 0 | -7 | 16 | -6 | 0 | -12
CCOC(=O)N1CCN(CC(=O)N2c3ccccc3CC2C)CC1 (centres undefined) | -2 | -11 | 9 | 0 | -2 | -32
Cc1cccc(-n2nc([N+](=O)[O-])c(=NCc3cccnc3)n2O)c1 | 1 | 2 | -31 | 34 | 1 | 55*
Nc1ccc2nc(N3CCOCC3)sc2c1 | 3 | -5 | -20 | 15 | -4 | 76*
CCSc1nnc(-c2sc3nnc(-c4ccccc4)c(-c4ccccc4)c3c2N)o1 | -2 | 120* | 18 | 19 | -3 | 43
Cc1cccc(NC(=O)c2ccc(Cn3cc(C(F)(F)F)ccc3=O)cc2)c1 | -1 | 36 | -7 | -11 | -3 | 1
O=C(Nc1ccc(N2CCN(C(=O)c3ccc(Cl)cc3)CC2)cc1)c1ccc(Br)o1 | -3 | . | 9 | 4 | -4 | 70*
CCN(CC)S(=O)(=O)c1cc(C)ccc1NC(=S)Nc1cccnc1 | 2 | 23 | 32 | 82* | -1 | 2
